Blank lines part the entries; values can stand above or below the molecule they belong to.
Experiments:
A375 cells = experiment: MTT cell viability assay; type: cell-based, human; conditions: 48 h
Method in brief: (§1)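 A375 cells were kept in high-glucose DMEM with 10% heat-inactivated FBS, 2 mM L-glutamine and pen/strep. Cells were seeded at 0.5×10^5/well and exposed to 10 µM test compound for 48 h at 37 °C, 5% CO₂, then given MTT. Viability = 100(x−y)/(z−y), where x, y and z are absorbance of treated, resting and untreated cells. Mean ± SD, ≥3 experiments in triplicate.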

IDO1 = IDO1 (Homo sapiens, UniProt P14902); experiment: Cellular IDO1 inhibition; type: cell-based; conditions: A375 cell line, IFN-γ, 48 h; for IDO cellular assay inhibition [%] @ 10 μM±SD: L-Kyn by HPLC; for IC50: IC50±SD [μM]
Chain of IDO1 (P14902 whole entry): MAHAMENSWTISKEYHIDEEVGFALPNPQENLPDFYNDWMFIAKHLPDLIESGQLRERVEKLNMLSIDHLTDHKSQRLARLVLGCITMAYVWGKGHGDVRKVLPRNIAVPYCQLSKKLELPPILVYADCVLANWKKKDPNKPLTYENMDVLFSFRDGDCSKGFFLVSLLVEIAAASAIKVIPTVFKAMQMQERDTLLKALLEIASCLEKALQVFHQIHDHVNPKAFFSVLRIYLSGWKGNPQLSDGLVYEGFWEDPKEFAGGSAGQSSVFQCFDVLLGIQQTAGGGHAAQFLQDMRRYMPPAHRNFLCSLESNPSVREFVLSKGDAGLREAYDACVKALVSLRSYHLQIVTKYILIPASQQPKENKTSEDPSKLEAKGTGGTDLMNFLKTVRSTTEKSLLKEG
Method in brief: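 A375 cells (0.5×10^5/well) were grown overnight, then given test compound (serial dilutions 0.01–30 µM, or single 10 µM) with human IFN-γ (500 U/mL final) and 0.1% DMSO for 48 h. Medium was deproteinized with 20% CCl₃COOH. L-Kyn was quantified by C18 HPLC at 330 nm against a calibration curve; % inhibition was taken versus basal levels. IC50s came from concentration-response curves, ≥3 experiments in triplicate.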

MTT cell viability assay = type: cell-based, human; conditions: human, A375 cells, Cell viability [%] @ 10 μM±SD
Method in brief: as §1

TDO (P1.TDO) = TDO (P1.TDO) (Homo sapiens, UniProt P48775); experiment: IDO1 and TDO selectivity assay, P1.TDO cells; type: cell-based; conditions: 10 μM, 16 h
Chain of TDO (P1.TDO) (P48775 whole entry): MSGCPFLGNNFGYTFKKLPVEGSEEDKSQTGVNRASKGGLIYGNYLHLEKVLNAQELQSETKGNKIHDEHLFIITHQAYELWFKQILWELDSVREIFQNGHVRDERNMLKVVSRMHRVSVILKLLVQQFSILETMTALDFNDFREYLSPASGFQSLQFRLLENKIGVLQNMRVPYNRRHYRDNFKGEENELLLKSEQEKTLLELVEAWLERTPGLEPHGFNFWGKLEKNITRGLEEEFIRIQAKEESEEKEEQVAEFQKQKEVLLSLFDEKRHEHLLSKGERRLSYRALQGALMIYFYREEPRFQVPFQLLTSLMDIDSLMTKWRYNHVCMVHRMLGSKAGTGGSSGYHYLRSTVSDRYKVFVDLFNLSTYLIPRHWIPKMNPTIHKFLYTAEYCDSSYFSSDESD
Method in brief: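 Mouse mastocytoma P815-derived P1.HTR cells, stably electroporated with a human TDO plasmid and selected in puromycin, grown in IMDM with 1 mM glutamine and penicillin/streptomycin, used at ≤10th passage. Cells incubated 16 h with 10 μM test compound; DMSO vehicle as control. Supernatant L-Kyn measured by HPLC-UV (C18 column) against a calibration curve, detection limit 0.05 μM. Triplicate.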

[1] = In vitro metabolic stability in rat liver S9 fraction; type: in vitro ADME; conditions: rat liver S9 with NADPH, 5 μM substrate, 37 °C
Method in brief: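 Pooled male Sprague Dawley rat liver S9 (1.5 mg/mL final protein) was used in 50 mM Tris pH 7.4 with 3.3 mM MgCl₂, 1.3 mM β-NADP, 3.3 mM glucose 6-phosphate, 0.4 U/mL G6PDH and 1% acetonitrile. Test compound was 5 µM, shaken 60 min at 37 °C. Controls lacked S9 or cofactors. Reactions were stopped with ice-cold acetonitrile and centrifuged; residual substrate was measured.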

[2] = tested on: CYP (aminopyrine N-demethylase activity); experiment: CYP inhibition: aminopyrine N-demethylase assay in rat liver microsomes; type: in vitro ADME; conditions: rat liver microsomes, 1, 10 and 100 μM
Method in brief: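 Aminopyrine N-demethylation by rat liver microsomes, with inhibition read as the […] after aminopyrine incubation. Ketoconazole served as the reference CYP inhibitor.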

holo-IDO1 = holo-IDO1 (Homo sapiens, UniProt P14902); experiment: Heme detection; type: binding; conditions: 1 μM holo-IDO1, 120 min, 37 °C; VS9 different concentrations, epacadostat 20 μM
Chain of holo-IDO1 (P14902 whole entry): as the sequence (P14902 whole entry) above
Method in brief: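 1 µM holo-IDO1 in 100 mM potassium phosphate (pH 7.2) with 1 mM CHAPS was incubated with varying test-compound concentrations, or 20 µM reference inhibitor, for 120 min at 37 °C. Samples were diluted 100-fold, and free heme was measured with a hemin detection kit at 570 nm. Values are relative to untreated, mean of n=3 ± SD.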

IDO cellular assay inhibition [%] @ 10 μM±SD (IDO1): 22±5%
Molecule: 2‐Methyl‐3‐((pyridin‐3‐ylmethyl)amino)‐N‐((6‐(trifluoromethyl)‐[1,2,4]triazolo[4,3‐a]pyridin‐3‐yl)methyl)benzamide [Compound 11]
Cell viability [%] @ 10 μM±SD (A375 cells): 91±12.7%

Molecule: O=C(NCc1nnc2ccc(C(F)(F)F)cn12)c1ccc(O)c(Br)c1 [Compound 12, 3‐Bromo‐4‐hydroxy‐N‐((6‐(trifluoromethyl)‐[1,2,4]triazolo[4,3‐a]pyridin‐3‐yl)methyl)benzamide]
viability at 48 h, 10 μM (MTT cell viability assay): 92 ± 12%

Molecule: O=C(NCc1nnc2ccc(C(F)(F)F)cn12)c1cc(Br)c(O)cc1O [Compound 13, 5‐Bromo‐2,4‐dihydroxy‐N‐((6‐(trifluoromethyl)‐[1,2,4]triazolo[4,3‐a]pyridin‐3‐yl)methyl)benzamide]
viability at 48 h, 10 μM (MTT cell viability assay): 94 ± 2.8%

Molecule: Cc1ccc(Br)c(C)c1C(=O)NCc1nnc2ccc(C(F)(F)F)cn12 [Compound 14, 3‐Bromo‐2,6‐dimethyl‐N‐((6‐(trifluoromethyl)‐[1,2,4]triazolo[4,3‐a]pyridin‐3‐yl)methyl)benzamide]
viability at 48 h, 10 μM (MTT cell viability assay): 100%

Molecule: O=C(NCc1nnc2ccc(C(F)(F)F)cn12)c1c(F)ccc(Cl)c1Cl [Compound 15, 2,3‐Dichloro‐6‐fluoro‐N‐((6‐(trifluoromethyl)‐[1,2,4]triazolo[4,3‐a]pyridin‐3‐yl)methyl)benzamide]
viability at 48 h, 10 μM (MTT cell viability assay): 100 ± 0.7%

Molecule: COc1cc(F)c(C(=O)NCc2nnc3ccc(C(F)(F)F)cn23)c(F)c1 [Compound 16, 2,6‐Difluoro‐4‐methoxy‐N‐((6‐(trifluoromethyl)‐[1,2,4]triazolo[4,3‐a]pyridin‐3‐yl)methyl)benzamide]
viability at 48 h, 10 μM (MTT cell viability assay): 100 ± 5.2%

Molecule: COc1cc(C)c(C(=O)NCc2nnc3ccc(C(F)(F)F)cn23)c(C)c1 [Compound 17, 4‐Methoxy‐2,6‐dimethyl‐N‐((6‐(trifluoromethyl)‐[1,2,4]triazolo[4,3‐a]pyridin‐3‐yl)methyl)benzamide]
viability at 48 h, 10 μM (MTT cell viability assay): 89 ± 9.2%

Molecule: O=C(NCc1nnc2ccc(C(F)(F)F)cn12)c1cc(-c2ccc(F)cc2)ccc1F [Compound 18, 4,4′‐Difluoro‐N‐((6‐(trifluoromethyl)‐[1,2,4]triazolo[4,3‐a]pyridin‐3‐yl)methyl)‐[1,1′‐biphenyl]‐3‐carboxamide]
viability at 48 h, 10 μM (MTT cell viability assay): 88 ± 16.8%

Molecule: N#Cc1ccc(-c2ccc(F)c(C(=O)NCc3nnc4ccc(C(F)(F)F)cn34)c2)cc1 [Compound 19, 4′‐Cyano‐4‐fluoro‐N‐((6‐(trifluoromethyl)‐[1,2,4]triazolo[4,3‐a]pyridin‐3‐yl)methyl)‐[1,1′‐biphenyl]‐3‐carboxamide]
viability at 48 h, 10 μM (MTT cell viability assay): 97 ± 2.1%

Molecule: Cc1ccccc1-c1ccc(F)c(C(=O)NCc2nnc3ccc(C(F)(F)F)cn23)c1 [Compound 20, 4‐Fluoro‐2′‐methyl‐N‐((6‐(trifluoromethyl)‐[1,2,4]triazolo[4,3‐a]pyridin‐3‐yl)methyl)‐[1,1′‐biphenyl]‐3‐carboxamide]
viability at 48 h, 10 μM (MTT cell viability assay): 100%

Molecule: COc1ccc(-c2ccc(F)c(C(=O)NCc3nnc4ccc(C(F)(F)F)cn34)c2)cc1 [Compound 21, 4‐Fluoro‐4′‐methoxy‐N‐((6‐(trifluoromethyl)‐[1,2,4]triazolo[4,3‐a]pyridin‐3‐yl)methyl)‐[1,1′‐biphenyl]‐3‐carboxamide]
viability at 48 h, 10 μM (MTT cell viability assay): 78 ± 4.2%

Molecule: Cc1ccc(-c2cccc(C(=O)NCc3nnc4ccc(C(F)(F)F)cn34)c2)cc1 [Compound 22, 4′‐Methyl‐N‐((6‐(trifluoromethyl)‐[1,2,4]triazolo[4,3‐a]pyridin‐3‐yl)methyl)‐[1,1′‐biphenyl]‐3‐carboxamide]
viability at 48 h, 10 μM (MTT cell viability assay): 93 ± 9.8%

IC50 (IDO1): 2 ± 0.3 µM
Residual peak area after RLS9 incubation (60 min) [1]: higher than 99%
Molecule: Cc1ccc(-c2ccc(F)c(C(=O)NCc3nnc4ccc(C(F)(F)F)cn34)c2)cc1C [Compound 24, 4‐Fluoro‐3′,4′‐dimethyl‐N‐((6‐(trifluoromethyl)‐[1,2,4]triazolo[4,3‐a]pyridin‐3‐yl)methyl)‐[1,1′‐biphenyl]‐3‐carboxamide]
viability at 48 h, 10 μM (MTT cell viability assay): 95 ± 7.2%
Kyn levels in P1.TDO cells (TDO (P1.TDO)): not able to induce a reduction of Kyn levels in P1.TDO

IC50 (IDO1): 1.4 ± 0.5 µM
Residual peak area after RLS9 incubation (60 min) [1]: higher than 99%
CYP inhibition (aminopyrine N-demethylase activity) [2]: low inhibition at 10 and 100 μM
Molecule: COc1ccc(-c2ccc(F)c(C(=O)NCc3nnc4ccc(C(F)(F)F)cn34)c2)cc1OC [Compound 25, 4‐Fluoro‐3′,4′‐dimethoxy‐N‐((6‐(trifluoromethyl)‐[1,2,4]triazolo[4,3‐a]pyridin‐3‐yl)methyl)‐[1,1′‐biphenyl]‐3‐carboxamide]
viability at 48 h, 10 μM (MTT cell viability assay): 94 ± 2.1%
Kyn levels in P1.TDO cells (TDO (P1.TDO)): not able to induce a reduction of Kyn levels in P1.TDO

Molecule: O=C(NCc1nnc2ccc(Cl)cn12)c1cccc2cn[nH]c12 [Compound 30, N‐((6‐Chloro‐[1,2,4]triazolo[4,3‐a]pyridin‐3‐yl)methyl)‐1H‐indazole‐7‐carboxamide]
viability at 48 h, 10 μM (MTT cell viability assay): 98 ± 7.4%

Molecule: COc1ccc(-c2ccc(F)c(C(=O)NCc3nnc4ccc(Cl)cn34)c2)cc1OC [Compound 32, N‐((6‐Chloro‐[1,2,4]triazolo[4,3‐a]pyridin‐3‐yl)methyl)‐4‐fluoro‐3′,4′‐dimethoxy‐[1,1′‐biphenyl]‐3‐carboxamide]
viability at 48 h, 10 μM (MTT cell viability assay): 98 ± 9.3%

IC50 (IDO1): 6.9 ± 0.8 µM
Molecule: O=C(NCc1nnc2ccc3ccccc3n12)c1cccc2cn[nH]c12 [Compound 37, N‐([1,2,4]Triazolo[4,3‐a]quinolin‐1‐ylmethyl)‐1H‐indazole‐7‐carboxamide]
viability at 48 h, 10 μM (MTT cell viability assay): 100 ± 4.1%

IC50 (IDO1): 0.9 ± 0.02 µM
Molecule: O=C(NCc1nnc2ccc3ccccc3n12)c1ccc(O)c(Br)c1 [Compound 38, N‐([1,2,4]Triazolo[4,3‐a]quinolin‐1‐ylmethyl)‐3‐bromo‐4‐hydroxybenzamide]
viability at 48 h, 10 μM (MTT cell viability assay): 95 ± 7.1%
Kyn levels in P1.TDO cells (TDO (P1.TDO)): not able to induce a reduction of Kyn levels in P1.TDO
CYP inhibition (aminopyrine N-demethylase activity) [2]: did not significantly inhibit CYP at the tested concentrations

IC50 (IDO1): 1.8 ± 0.2 µM
Residual peak area after RLS9 incubation (60 min) [1]: higher than 99%
Molecule: COc1cc(C)c(C(=O)NCc2nnc3ccc4ccccc4n23)c(C)c1 [Compound 39, N‐([1,2,4]Triazolo[4,3‐a]quinolin‐1‐ylmethyl)‐4‐methoxy‐2,6‐dimethylbenzamide]
viability at 48 h, 10 μM (MTT cell viability assay): 94 ± 6.3%
Kyn levels in P1.TDO cells (TDO (P1.TDO)): not able to induce a reduction of Kyn levels in P1.TDO

IC50 (IDO1): 3.4 ± 0.3 µM
Residual peak area after RLS9 incubation (60 min) [1]: higher than 99%
Molecule: COc1ccc(-c2ccc(F)c(C(=O)NCc3nnc4ccc5ccccc5n34)c2)cc1 [Compound 40, N‐([1,2,4]triazolo[4,3‐a]quinolin‐1‐ylmethyl)‐4‐fluoro‐4′‐methoxy‐[1,1′‐biphenyl]‐3‐carboxamide]
viability at 48 h, 10 μM (MTT cell viability assay): 97 ± 3.8%

Molecule: O=C(NCc1nnc2ccccn12)c1cccc2cn[nH]c12 [Compound 42, N‐([1,2,4]Triazolo[4,3‐a]pyridin‐3‐ylmethyl)‐1H‐indazole‐7‐carboxamide]
viability at 48 h, 10 μM (MTT cell viability assay): 100%

Molecule: O=C(NCc1cccc2ccccc12)c1cccc2cn[nH]c12 [Compound 44, N‐(Naphthalen‐1‐ylmethyl)‐1H‐indazole‐7‐carboxamide]
viability at 48 h, 10 μM (MTT cell viability assay): 99 ± 1%

levels of free heme after incubation with IDO1 (holo-IDO1): did not increase the levels of free heme
Molecule: NS(=O)(=O)NCCNc1nonc1C(=NO)Nc1ccc(F)c(Br)c1 [epacadostat, reference compound]

CYP inhibition (aminopyrine N-demethylase activity) [2]: strong inhibition of CYP
Molecule: CC(=O)N1CCN(c2ccc(OCC3COC(Cn4ccnc4)(c4ccc(Cl)cc4Cl)O3)cc2)CC1 (stereo not shown) [ketoconazole, reference compound]

IDO cellular assay inhibition [%] @ 10 μM±SD (IDO1): 34±1%
Molecule: N‐((6‐(Trifluoromethyl)‐[1,2,4]triazolo[4,3‐a]pyridin‐3‐yl)methyl)‐9H‐fluorene‐4‐carboxamide [Compound 10]
Cell viability [%] @ 10 μM±SD (A375 cells): 90±14.8%

Source: publication PMC9291769 (Chemmedchem, 2021)
